ChEMBL document CHEMBL1122008, “Lipophilic 5'-(alkyl phosphate) esters of 1-beta-D-arabinofuranosylcytosine and its N4-acyl and 2,2'-anhydro-3'-O-acyl derivatives as potential prodrugs” (1982)

Key:
Assay type in all cases: functional
Mus musculus [1] = assay: Antitumor activity against L1210 leukemia in mice (Percent increase in life span.) at the dose of 250 mg/kg
How it was run: (§1)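 Male B6D2F1J mice, groups of 5–9, inoculated ip with 10^5 L1210 cells on day 0. Dosing starts day 1 on a qd×5 or q4d(2,6) schedule. Vehicles are sterile water, pH 7.4 0.05 M potassium phosphate buffer, or 0.4% Tween 80/0.5% CMC/0.9% benzyl alcohol/0.9% saline. %ILS = (T/C − 1)×100 from median survival. Weights taken days 1 and 7.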

Mus musculus [2] = assay: Antitumor activity against L1210 leukemia in mice (Average weight per mouse on day 1.) at the dose of 100 mg/kg
How it was run: (§2)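 Male B6D2F1J mice (5–9 per group) received 10^5 L1210 cells i.p. on day 0 and drug from day 1, given qd×5 or q4d(2,6). Vehicles were sterile water, 0.05 M potassium phosphate pH 7.4, or 0.4% Tween 80/0.5% CMC/0.9% benzyl alcohol/0.9% saline. Read-out is average body weight per mouse (g) on day 1.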

Mus musculus [3] = assay: Antitumor activity against L1210 leukemia in mice (Average weight per mouse on day 1.) at the dose of 200 mg/kg; how it was run: as §2
Mus musculus [4] = assay: Antitumor activity against L1210 leukemia in mice (Average weight per mouse on day 1.) at the dose of 250 mg/kg; how it was run: as §2
Mus musculus [5] = assay: Antitumor activity against L1210 leukemia in mice (Average weight per mouse on day 1.) at the dose of 500 mg/kg; how it was run: as §2
Mus musculus [6] = assay: Antitumor activity against L1210/ara-C leukemia in mice (Average weight per mouse on day 1.) at the dose of 1000 mg/kg
How it was run: (§3)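 Male B6D2F1J mice, groups of 5–9, inoculated ip with 10^5 L1210/ara-C cells on day 0. Dosing began day 1 on a qd×5 or q4d(2,6) schedule. Ara-C was given in sterile water, the n-butyl phosphate ester in 0.05 M pH 7.4 potassium phosphate buffer, and others as suspensions in 0.4% Tween 80/0.5% CMC/0.9% benzyl alcohol/0.9% saline. Mice were weighed on days 1 and 7; 7-day change given in g and %.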

Mus musculus [7] = assay: Antitumor activity against L1210/ara-C leukemia in mice (Average weight per mouse on day 1.) at the dose of 100 mg/kg; how it was run: as §3
Mus musculus [8] = assay: Antitumor activity against L1210/ara-C leukemia in mice (Average weight per mouse on day 1.) at the dose of 250 mg/kg; how it was run: as §3
Mus musculus [9] = assay: Antitumor activity against L1210 leukemia in mice (Percent increase in life span.) at the dose of 1000 mg/kg; how it was run: as §1
Mus musculus [10] = assay: Antitumor activity against L1210 leukemia in mice (Percent increase in life span.) at the dose of 100 mg/kg; how it was run: as §1
Mus musculus [11] = assay: Antitumor activity against L1210 leukemia in mice (Percent increase in life span.) at the dose of 200 mg/kg; how it was run: as §1
Mus musculus [12] = assay: Antitumor activity against L1210 leukemia in mice (Percent increase in life span.) at the dose of 500 mg/kg; how it was run: as §1
Mus musculus [13] = assay: Antitumor activity against L1210 leukemia in mice (Percent increase in life span.) at the dose of 50 mg/kg; how it was run: as §1
Mus musculus [14] = assay: Antitumor activity against L1210/ara-C leukemia in mice (Percent increase in life span.) at the dose of 100 mg/kg
How it was run: (§4)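 Same protocol as the L1210 assay, but with 10^5 kinase-deficient L1210/ara-C cells inoculated ip into male B6D2F1J mice (groups of 5–9) on day 0. Treatment begins day 1, qd×5 or q4d(2,6). %ILS = (T/C − 1)×100 using median survival times of treated and control groups. Body weight recorded days 1 and 7.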

Mus musculus [15] = assay: Antitumor activity against L1210 leukemia in mice (Average 7-day weight change (%)) at the dose of 250 mg/kg
How it was run: (§5)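 Male B6D2F1J mice, groups of five to nine, inoculated ip with 10^5 L1210 cells on day 0. Drug treatment started day 1 on qd×5 or q4d(2,6) schedule. Vehicles: ara-C in sterile water; the n-butyl phosphate ester in 0.05 M pH 7.4 potassium phosphate buffer; others as suspensions in 0.4% Tween 80/0.5% low-density CMC/0.9% benzyl alcohol/0.9% saline. Mice weighed days 1 and 7; 7-day weight change given as g/mouse and %.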

Mus musculus [16] = assay: Antitumor activity against L1210/ara-C leukemia in mice (Percent increase in life span.) at the dose of 200 mg/kg; how it was run: as §4
Mus musculus [17] = assay: Antitumor activity against L1210/ara-C leukemia in mice (Percent increase in life span.) at the dose of 250 mg/kg; how it was run: as §4
Mus musculus [18] = assay: Antitumor activity against L1210/ara-C leukemia in mice (Percent increase in life span.) at the dose of 500 mg/kg; how it was run: as §4
Mus musculus [19] = assay: Antitumor activity against L1210 leukemia in mice (Average 7-day weight change) at the dose of 250 mg/kg; how it was run: as §5
Mus musculus [20] = assay: Antitumor activity against L1210 leukemia in mice (Average 7-day weight change (%)) at the dose of 1000 mg/kg; how it was run: as §5
Mus musculus [21] = assay: Antitumor activity against L1210 leukemia in mice (Average 7-day weight change (%)) at the dose of 500 mg/kg; how it was run: as §5
Mus musculus [22] = assay: Antitumor activity against L1210 leukemia in mice (Average 7-day weight change) at the dose of 1000 mg/kg; how it was run: as §5
Mus musculus [23] = assay: Antitumor activity against L1210/ara-C leukemia in mice (Average 7-day weight change) at the dose of 200 mg/kg
How it was run: (§6)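 Male B6D2F1J mice (5–9 per group) were given 10^5 L1210/ara-C cells i.p. on day 0, with treatment from day 1 on qd×5 or q4d(2,6). Vehicles were sterile water, pH 7.4 0.05 M phosphate buffer, or a Tween 80/CMC/benzyl alcohol saline suspension. Weights were taken on days 1 and 7; change is expressed in g/mouse and as a percentage.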

Mus musculus [24] = assay: Antitumor activity against L1210/ara-C leukemia in mice (Average 7-day weight change) at the dose of 500 mg/kg; how it was run: as §3
Mus musculus [25] = assay: Antitumor activity against L1210 leukemia in mice (Average 7-day weight change) at the dose of 50 mg/kg; how it was run: as §5
Mus musculus [26] = assay: Antitumor activity against L1210/ara-C leukemia in mice (Average 7-day weight change (%)) at the dose of 1000 mg/kg; how it was run: as §6
Mus musculus [27] = assay: Antitumor activity against L1210/ara-C leukemia in mice (Average 7-day weight change (%)) at the dose of 200 mg/kg; how it was run: as §6
Mus musculus [28] = assay: Antitumor activity against L1210/ara-C leukemia in mice (Average 7-day weight change (%)) at the dose of 250 mg/kg; how it was run: as §6
Mus musculus [29] = assay: Antitumor activity against L1210/ara-C leukemia in mice (Average 7-day weight change (%)) at the dose of 500 mg/kg; how it was run: as §6
Mus musculus [30] = assay: Antitumor activity against L1210/ara-C leukemia in mice (Average 7-day weight change) at the dose of 1000 mg/kg; how it was run: as §6
Mus musculus [31] = assay: Antitumor activity against L1210/ara-C leukemia in mice (Average 7-day weight change) at the dose of 100 mg/kg; how it was run: as §6
Mus musculus [32] = assay: Antitumor activity against L1210 leukemia in mice (Average 7-day weight change (%)) at the dose of 100 mg/kg; how it was run: as §5

Structure (SMILES): Nc1ccn([C@@H]2O[C@H](CO)[C@@H](O)[C@@H]2O)c(=O)n1 [CYTARABINE]
- ILS at 250 mg/kg (Mus musculus [1]): 62%
- Average weight (Mus musculus [2]): 22.4 g mouse-1
- Average weight (Mus musculus [3]): 22.6 g mouse-1
- Average weight (Mus musculus [4]): 21.4 g mouse-1
- Average weight (Mus musculus [5]): 22.6 g mouse-1
- Average weight (Mus musculus [6]): 22 g mouse-1
- Average weight (Mus musculus [7]): 24 g mouse-1
- Average weight (Mus musculus [8]): 19.4 g mouse-1
- ILS at 1000 mg/kg (Mus musculus [9]): 87%
- ILS at 100 mg/kg (Mus musculus [10]): 100%
- ILS at 200 mg/kg (Mus musculus [11]): 112%
- ILS at 500 mg/kg (Mus musculus [12]): 62%
- ILS at 50 mg/kg (Mus musculus [13]): 75%
- ILS at 100 mg/kg (Mus musculus [14]): -13%
- Weight change (Mus musculus [15]): 7%
- ILS at 200 mg/kg (Mus musculus [16]): -13%
- ILS at 250 mg/kg (Mus musculus [17]): 12%
- ILS at 500 mg/kg (Mus musculus [18]): 12%
- Weight change (Mus musculus [19]): 1.4 g mouse-1
- Weight change (Mus musculus [20]): 3%
- Weight change (Mus musculus [21]): 2%
- Weight change (Mus musculus [22]): 0.8 g mouse-1
- Weight change (Mus musculus [23]): -3.1 g mouse-1
- Weight change (Mus musculus [24]): 3.8 g mouse-1
- Weight change (Mus musculus [25]): 0.2 g mouse-1
- Weight change (Mus musculus [26]): 11%
- Weight change (Mus musculus [27]): -14%
- Weight change (Mus musculus [28]): 20%
- Weight change (Mus musculus [29]): 19%
- Weight change (Mus musculus [30]): 2.4 g mouse-1
- Weight change (Mus musculus [31]): -1.1 g mouse-1
- Weight change (Mus musculus [32]): -5%
